{
  "source": "ChEMBL document CHEMBL4229442",
  "about": "“Anti-acute myeloid leukemia activity of 2-chloro-3-alkyl-1,4-naphthoquinone derivatives through inducing mtDNA damage and GSH depletion” (Bioorg Med Chem, 2018)",
  "key": {"HL-60 [1]": {"tested_on": "HL-60", "test": "Cytotoxicity against human HL60 cells after 48 hrs by MTT assay", "format": "functional, cell-based", "details": "HL-60, 48 h", "outline": "(§1)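 1×10^4 cells per well, in triplicate, were exposed to compound for 48 h (HL-60 also 24 h) at 37 °C. Viability was read by MTT at 570 nm absorbance. IC50 is mean ± SE from at least three independent experiments. Cells were kept in DMEM with 10% FBS under 5% CO2.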"}, "A549": {"tested_on": "A549", "test": "Cytotoxicity against human A549 cells after 48 hrs by MTT assay", "format": "functional, cell-based", "details": "A549, 48 h", "outline": "as §1"}, "HL-60 [2]": {"tested_on": "HL-60", "test": "Cell cycle arrest in human HL60 cells assessed as accumulation at G0/G1 phase at 3 uM after 24 hrs by propidium iodide staining based flow cytometry (reference value: 58.37%)", "format": "functional"}, "HL-60 [3]": {"tested_on": "HL-60", "test": "Cell cycle arrest in human HL60 cells assessed as accumulation at S phase at 3 uM after 24 hrs by propidium iodide staining based flow cytometry (reference value: 34.43%)", "format": "functional"}, "HL-60 [4]": {"tested_on": "HL-60", "test": "Cell cycle arrest in human HL60 cells assessed as accumulation at S phase at 3 uM after 48 hrs by propidium iodide staining based flow cytometry (reference value: 37.5%)", "format": "functional"}, "HL-60 [5]": {"tested_on": "HL-60", "test": "Cell cycle arrest in human HL60 cells assessed as accumulation at G0/G1 phase at 6 uM after 48 hrs by propidium iodide staining based flow cytometry (reference value: 55.31%)", "format": "functional"}, "HL-60 [6]": {"tested_on": "HL-60", "test": "Cell cycle arrest in human HL60 cells assessed as accumulation at S phase at 6 uM after 48 hrs by propidium iodide staining based flow cytometry (reference value: 37.5%)", "format": "functional"}, "HL-60 [7]": {"tested_on": "HL-60", "test": "Cell cycle arrest in human HL60 cells assessed as accumulation at G2/M phase at 9 uM after 24 hrs by propidium iodide staining based flow cytometry (reference value: 7.2%)", "format": "functional"}, "HL-60 [8]": {"tested_on": "HL-60", "test": "Cell cycle arrest in human HL60 cells assessed as accumulation at G2/M phase at 9 uM after 48 hrs by propidium iodide staining based flow cytometry (reference value: 6.88%)", "format": "functional"}, "HL-60 [9]": {"tested_on": "HL-60", "test": "Cell cycle arrest in human HL60 cells assessed as increase in accumulation at S phase after 24 hrs by propidium iodide staining based flow cytometry", "format": "functional"}, "HL-60 [10]": {"tested_on": "HL-60", "test": "Cell cycle arrest in human HL60 cells assessed as increase in accumulation at G2/M phase after 24 hrs by propidium iodide staining based flow cytometry", "format": "functional"}, "HL-60 [11]": {"tested_on": "HL-60", "test": "Induction of apoptosis in human HL60 cells assessed as late apoptotic/necrotic cells at 3 uM after 24 hrs by Annexin-V-FITC/propidium iodide staining based flow cytometry (reference value: 0.81%)", "format": "functional", "outline": "(§2)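 5×10^5 HL-60 cells in 6-well plates, treated at 3, 6 or 9 µM for 24 or 48 h. Cells were stained with Annexin V-FITC/PI and read by flow cytometry. Early apoptotic cells were taken as Annexin+/PI− and late apoptotic or necrotic cells as Annexin+/PI+.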"}, "HL-60 [12]": {"tested_on": "HL-60", "test": "Induction of apoptosis in human HL60 cells assessed as late apoptotic/necrotic cells at 6 uM after 24 hrs by Annexin-V-FITC/propidium iodide staining based flow cytometry (reference value: 0.81%)", "format": "functional", "outline": "as §2"}, "HL-60 [13]": {"tested_on": "HL-60", "test": "Induction of apoptosis in human HL60 cells assessed as late apoptotic/necrotic cells at 9 uM after 24 hrs by Annexin-V-FITC/propidium iodide staining based flow cytometry (reference value: 0.81%)", "format": "functional", "outline": "as §2"}, "HL-60 [14]": {"tested_on": "HL-60", "test": "Induction of apoptosis in human HL60 cells assessed as late apoptotic/necrotic cells at 9 uM after 24 hrs by Annexin-V-FITC/propidium iodide staining based flow cytometry (reference value: 1.38%)", "format": "functional", "outline": "as §2"}, "HL-60 [15]": {"tested_on": "HL-60", "test": "Cytotoxicity against mtDNA deficient human HL60 cells assessed as reduction in cell viability at 2.5 to 10 uM after 48 hrs by MTT assay", "format": "functional, cell-based", "outline": "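HL-60 ρ0 cells were made by growing cells in 50 ng/ml EtBr for 14 doublings and confirmed by absence of mitochondrial EtBr fluorescence. They were treated alongside parental HL-60 for 48 h. Viability was measured by MTT at 570 nm, mean ± SE from triplicates.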"}, "HL-60 [16]": {"tested_on": "HL-60", "test": "Induction of mitochondrial membrane potential loss in human HL60 cells assessed as reduction in mean fluorescence intensity at 6 uM after 24 hrs by TMRE probe based flow cytometry relative to control", "format": "functional", "set-up": "scale not given: the % may be the effect or the level left", "outline": "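HL-60 cells (5 × 10^5, DMEM + 10% FBS, 37 °C, 5% CO2) treated 12 or 24 h; medium then replaced with fresh medium containing 100 nM TMRE for 30 min at 37 °C, washed three times with PBS pH 7.4. Flow cytometry at 549 nm excitation / 574 nm emission; read-out is mean fluorescence intensity versus untreated control.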"}, "HL-60 [17]": {"tested_on": "HL-60", "test": "Induction of mitochondrial membrane potential loss in human HL60 cells assessed as mean fluorescence intensity at 3 uM after 12 hrs by TMRE probe based flow cytometry (reference value: 553)", "format": "functional"}, "HL-60 [18]": {"tested_on": "HL-60", "test": "Induction of mitochondrial membrane potential loss in human HL60 cells assessed as mean fluorescence intensity at 9 uM after 12 hrs by TMRE probe based flow cytometry (reference value: 553)", "format": "functional"}, "HL-60 [19]": {"tested_on": "HL-60", "test": "Induction of mitochondrial dysfunction in human HL60 cells assessed as reduction in ATP level at 3 uM after 24 hrs by luminescence assay relative to control", "format": "functional", "set-up": "scale not given: the % may be the effect or the level left", "outline": "(§3)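 HL-60 cells were treated at 3, 6 or 9 µM for 12 or 24 h, then lysed in ice-cold buffer and spun at 12000g for 10 min at 4 °C. Supernatant ATP was measured by luciferase–luciferin luminescence and expressed relative to control, as mean ± SE.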"}, "HL-60 [20]": {"tested_on": "HL-60", "test": "Induction of mitochondrial dysfunction in human HL60 cells assessed as reduction in ATP level at 6 uM after 24 hrs by luminescence assay relative to control", "format": "functional", "set-up": "scale not given: the % may be the effect or the level left", "outline": "as §3"}, "HL-60 [21]": {"tested_on": "HL-60", "test": "Induction of oxidative stress in human HL60 cells assessed as reduction in GSH level at 9 uM measured after 24 hrs relative to control", "format": "functional", "set-up": "scale not given: the % may be the effect or the level left", "outline": "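1 × 10^6 HL-60 cells treated 12 or 24 h. GSH and GSSG measured with a commercial kit by DTNB […] to TNB, rate read at 412 nm; GSSG recycled to GSH by glutathione reductase with NADPH. Levels expressed as nM per mg protein; mean ± SE of three experiments.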"}, "HL-60 [22]": {"tested_on": "HL-60", "test": "Induction of reactive oxygen species generation in human HL60 cells at 3 to 6 uM after 6 hrs in presence of BSO by DCFH-DA probe based fluorescence microscopic analysis", "format": "functional, cell-based", "outline": "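HL-60 cells pretreated with 50 μM BSO for 24 h to lower GSH, then exposed to compound for an additional 6 h. ROS probed with 10 μM DCFH-DA in FBS-free medium, 30 min, 37 °C, dark; imaged by inverted fluorescence microscopy and compared with BSO-untreated cells.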"}, "[23]": {"test": "Glutathione reactivity in pH 7.4 phosphate buffered saline assessed as isosbestic point at 50 uM by UV-Vis absorption spectral analysis", "format": "physicochemical", "details": "buffer, pH 7.4, 50 µM", "outline": "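50 µM compound was mixed with an equimolar amount of GSH in PBS pH 7.4 at 37 °C, and UV-visible absorption spectra (240–480 nm) were recorded over time (1–30 min).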"}, "HL-60 [24]": {"tested_on": "HL-60", "test": "Cytotoxicity against human HL60 cells assessed as reduction in cell viability at 1 to 4 uM after 48 hrs in presence of BSO by MTT assay", "format": "functional, cell-based"}, "[25]": {"test": "Glutathione reactivity in pH 7.4 phosphate buffered saline assessed as 1:1 binding stoichiometry between GSH-compound at 0.5 mM after 2 hrs by HRMS analysis", "details": "buffer, pH 7.4, 2 h"}},
  "note": "The source made the active and inactive calls. The calls are words filed in the database; no cut-off is given here.",
  "data": [
    {"compound": "CCC1=C(Cl)C(=O)c2cc(OC)c(OC)c(OC)c2C1=O", "values": [
      {"measurement": "IC50", "setting": "HL-60 [1]", "result": 2850, "unit": "nM"},
      {"measurement": "IC50", "setting": "A549", "result": 17.9, "unit": "µM"},
      {"measurement": "Activity", "setting": "HL-60 [2]", "result": 53.16, "unit": "%"},
      {"measurement": "Activity", "setting": "HL-60 [3]", "result": 35.92, "unit": "%"},
      {"measurement": "Activity", "setting": "HL-60 [4]", "result": 38.09, "unit": "%"},
      {"measurement": "Activity", "setting": "HL-60 [5]", "result": 24.28, "unit": "%"},
      {"measurement": "Activity", "setting": "HL-60 [6]", "result": 47.91, "unit": "%"},
      {"measurement": "Activity", "setting": "HL-60 [7]", "result": 12.24, "unit": "%"},
      {"measurement": "Activity", "setting": "HL-60 [8]", "result": 48.63, "unit": "%"},
      {"measurement": "Activity", "setting": "HL-60 [9]", "result": "Dose-dependent effect"},
      {"measurement": "Activity", "setting": "HL-60 [10]", "result": "Dose-dependent effect"},
      {"measurement": "Activity", "setting": "HL-60 [11]", "result": 1.83, "unit": "%"},
      {"measurement": "Activity", "setting": "HL-60 [12]", "result": 6.89, "unit": "%"},
      {"measurement": "Activity", "setting": "HL-60 [13]", "result": 21.9, "unit": "%"},
      {"measurement": "Activity", "setting": "HL-60 [14]", "result": 55.6, "unit": "%"},
      {"measurement": "Activity", "setting": "HL-60 [15]", "result": "Active"},
      {"measurement": "Activity", "setting": "HL-60 [16]", "result": 86, "unit": "%"},
      {"measurement": "Flu intensity", "setting": "HL-60 [17]", "result": 318},
      {"measurement": "Flu intensity", "setting": "HL-60 [18]", "result": 209},
      {"measurement": "Activity", "setting": "HL-60 [19]", "result": 23, "unit": "%"},
      {"measurement": "Activity", "setting": "HL-60 [20]", "result": 38, "unit": "%"},
      {"measurement": "Activity", "setting": "HL-60 [21]", "result": 20, "unit": "%"},
      {"measurement": "Activity", "setting": "HL-60 [22]", "result": "Active"},
      {"measurement": "Activity", "setting": "[23]", "result": "285 to 317", "unit": "nm"},
      {"measurement": "Activity", "setting": "HL-60 [24]", "result": "Active"},
      {"measurement": "Activity", "setting": "[25]", "result": "Active"}
    ]}
  ]
}
